Experimental data published in ChEMBL document CHEMBL1130231, “Betidamino acid scan of the GnRH antagonist acyline” (J Med Chem, 1997).
Values belong to the compound of their own block, whether it stands above or below them. Activity calls are given as the source filed them. No cut-off for these calls is given here.

How the values were obtained:
Rattus norvegicus [1] = assay: Ratio of ovulated rats to total number of rats determined in a anti-ovulatory assay by administering 2.5 microg of compound; 2/8; type: functional, organism-based
Rattus norvegicus [2] = assay: Ratio of ovulated rats to total number of rats determined in a anti-ovulatory assay by administering 10 microg of compound; 0/8; type: functional, organism-based
Rattus norvegicus [3] = assay: Ratio of ovulated rats to total number of rats determined in a anti-ovulatory assay by administering 5 microg of compound; 1/8; type: functional, organism-based
Rattus norvegicus [4] = assay: Ratio of ovulated rats to total number of rats determined in a anti-ovulatory assay by administering 2.5 microg of compound; 0/8; type: functional, organism-based
Rattus norvegicus [5] = assay: Ratio of ovulated rats to total number of rats determined in a anti-ovulatory assay by administering 1 microg of compound; 8/8; type: functional, organism-based
Rattus norvegicus [6] = assay: Ratio of ovulated rats to total number of rats determined in a anti-ovulatory assay by administering 1 microg of compound; 5/8; type: functional, organism-based
Rattus norvegicus [7] = assay: Ratio of ovulated rats to total number of rats determined in a anti-ovulatory assay by administering 5 microg of compound; 0/8; type: functional, organism-based
Rattus norvegicus [8] = assay: Ratio of ovulated rats to total number of rats determined in a anti-ovulatory assay by administering 250 microg of compound; 6/8; type: functional, organism-based
Rattus norvegicus [9] = assay: Ratio of ovulated rats to total number of rats determined in a anti-ovulatory assay by administering 5 microg of compound; 2/8; type: functional, organism-based
[10] = biological target: T1, Gonadotropin-releasing hormone receptor (Rattus norvegicus, UniProt P30969); assay: Inhibition of binding of radiolabeled histrelin to Gonadotropin-releasing hormone receptor (GnRHr) in rat pituitary gland membranes; type: cell membranes, Membrane
T1 sequence (P30969 whole entry): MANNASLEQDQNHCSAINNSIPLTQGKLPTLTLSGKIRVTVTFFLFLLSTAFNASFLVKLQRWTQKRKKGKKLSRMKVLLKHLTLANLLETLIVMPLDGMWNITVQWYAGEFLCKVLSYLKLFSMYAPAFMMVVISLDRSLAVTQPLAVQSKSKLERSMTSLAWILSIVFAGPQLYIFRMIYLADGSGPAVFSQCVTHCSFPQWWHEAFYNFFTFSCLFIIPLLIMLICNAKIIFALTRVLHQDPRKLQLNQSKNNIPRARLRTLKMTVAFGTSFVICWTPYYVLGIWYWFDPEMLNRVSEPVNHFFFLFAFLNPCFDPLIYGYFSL
Method in brief: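 Rat anterior pituitary membranes (male and female glands equal numbers), homogenized in 0.32 M sucrose/aprotinin, 4000g pellet, diluted 15-fold in 10 mM Hepes, 0.2% BSA, pH 7.6. Filtration onto PEI-treated glass filters, scintillation counting. IC50 in nM, duplicate, n = 1.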

SMILES: CC(=O)Nc1ccc(C[C@H](NC(=O)[C@H](CO)NC(=O)[C@@H](NC(=O)c2ccncc2)NC(=O)[C@@H](Cc2ccc(Cl)cc2)NC(=O)[C@@H](Cc2ccc3ccccc3c2)NC(C)=O)C(=O)N[C@H](Cc2ccc(NC(C)=O)cc2)C(=O)N[C@@H](CC(C)C)C(=O)N[C@@H](CCCCNC(C)C)C(=O)N2CCC[C@@H]2C(=O)N[C@H](C)C(N)=O)cc1 (single isomer, unassigned)
ov. rat/total (Rattus norvegicus [1]): Partially active | ov. rat/total (Rattus norvegicus [2]): Active

SMILES: CC(=O)Nc1ccc(C[C@H](NC(=O)[C@H](CO)NC(=O)[C@@H](Cc2cccnc2)NC(=O)[C@@H](Cc2ccc(Cl)cc2)NC(=O)[C@@H](Cc2ccc3ccccc3c2)NC(C)=O)C(=O)N[C@H](Cc2ccc(NC(C)=O)cc2)C(=O)N[C@H](C(=O)N[C@@H](CCCCNC(C)C)C(=O)N2CCC[C@@H]2C(=O)N[C@H](C)C(N)=O)N(C)C(C)=O)cc1
ov. rat/total (Rattus norvegicus [3]): Active | ov. rat/total (Rattus norvegicus [1]): Partially active

SMILES: CN[C@@H](NC(=O)[C@H]1CCCN1C(=O)[C@H](CCCCNC(C)C)NC(=O)[C@H](CC(C)C)NC(=O)[C@@H](Cc1ccc(NC(C)=O)cc1)NC(=O)[C@H](Cc1ccc(NC(C)=O)cc1)NC(=O)[C@H](CO)NC(=O)[C@@H](Cc1cccnc1)NC(=O)[C@@H](Cc1ccc(Cl)cc1)NC(=O)[C@@H](Cc1ccc2ccccc2c1)NC(C)=O)C(N)=O
ov. rat/total (Rattus norvegicus [4]): Active | ov. rat/total (Rattus norvegicus [5]): inactive

SMILES: CC(=O)Nc1ccc(C[C@@H](NC(=O)[C@H](NC(=O)[C@H](CO)NC(=O)[C@@H](Cc2cccnc2)NC(=O)[C@@H](Cc2ccc(Cl)cc2)NC(=O)[C@@H](Cc2ccc3ccccc3c2)NC(C)=O)N(C)C(=O)c2ccc(NC(C)=O)cc2)C(=O)N[C@@H](CC(C)C)C(=O)N[C@@H](CCCCNC(C)C)C(=O)N2CCC[C@@H]2C(=O)N[C@H](C)C(N)=O)cc1
ov. rat/total (Rattus norvegicus [4]): Active | ov. rat/total (Rattus norvegicus [6]): Partially active

SMILES: CC(=O)Nc1ccc(C[C@H](NC(=O)[C@@H](NC=O)NC(=O)[C@@H](Cc2cccnc2)NC(=O)[C@@H](Cc2ccc(Cl)cc2)NC(=O)[C@@H](Cc2ccc3ccccc3c2)NC(C)=O)C(=O)N[C@H](Cc2ccc(NC(C)=O)cc2)C(=O)N[C@@H](CC(C)C)C(=O)N[C@@H](CCCCNC(C)C)C(=O)N2CCC[C@@H]2C(=O)N[C@H](C)C(N)=O)cc1 (single isomer, unassigned)
ov. rat/total (Rattus norvegicus [7]): Active

SMILES: CC(=O)Nc1ccc(C[C@H](NC(=O)[C@H](CO)NC(=O)[C@@H](Cc2cccnc2)NC(=O)[C@@H](NC(=O)[C@@H](Cc2ccc3ccccc3c2)NC(C)=O)N(C)C(=O)c2ccc(Cl)cc2)C(=O)N[C@H](Cc2ccc(NC(C)=O)cc2)C(=O)N[C@@H](CC(C)C)C(=O)N[C@@H](CCCCNC(C)C)C(=O)N2CCC[C@@H]2C(=O)N[C@H](C)C(N)=O)cc1 (mixture of isomers)
ov. rat/total (Rattus norvegicus [8]): inactive

SMILES: CC(=O)Nc1ccc(C[C@H](NC(=O)[C@H](CO)NC(=O)[C@@H](Cc2cccnc2)NC(=O)[C@@H](Cc2ccc(Cl)cc2)NC(=O)[C@@H](Cc2ccc3ccccc3c2)NC(C)=O)C(=O)N[C@H](Cc2ccc(NC(C)=O)cc2)C(=O)N[C@@H](CC(C)C)C(=O)N[C@@H](CCCCNC(C)C)C(=O)N2CCC[C@@H]2C(=O)N[C@@H](C)C(N)=O)cc1
ov. rat/total (Rattus norvegicus [4]): Active | ov. rat/total (Rattus norvegicus [5]): inactive

SMILES: CC(=O)Nc1ccc(C[C@H](NC(=O)[C@@H](NC(=O)CO)NC(=O)[C@@H](Cc2cccnc2)NC(=O)[C@@H](Cc2ccc(Cl)cc2)NC(=O)[C@@H](Cc2ccc3ccccc3c2)NC(C)=O)C(=O)N[C@H](Cc2ccc(NC(C)=O)cc2)C(=O)N[C@@H](CC(C)C)C(=O)N[C@@H](CCCCNC(C)C)C(=O)N2CCC[C@@H]2C(=O)N[C@H](C)C(N)=O)cc1 (single isomer, unassigned)
ov. rat/total (Rattus norvegicus [9]): Partially active

IC50 [10]: 0.51 nM
SMILES: CC(=O)Nc1ccc(C[C@@H](NC(=O)[C@@H](NC(=O)c2ccc(NC(C)=O)cc2)NC(=O)[C@H](CO)NC(=O)[C@@H](Cc2cccnc2)NC(=O)[C@@H](Cc2ccc(Cl)cc2)NC(=O)[C@@H](Cc2ccc3ccccc3c2)NC(C)=O)C(=O)N[C@@H](CC(C)C)C(=O)N[C@@H](CCCCNC(C)C)C(=O)N2CCC[C@H]2C(=O)N[C@H](C)C(N)=O)cc1

IC50 [10]: 220 nM
SMILES: CC(=O)Nc1ccc(C[C@H](NC(=O)[C@H](CO)NC(=O)[C@H](NC(=O)c2ccncc2)NC(=O)[C@@H](Cc2ccc(Cl)cc2)NC(=O)[C@@H](Cc2ccc3ccccc3c2)NC(C)=O)C(=O)N[C@H](Cc2ccc(NC(C)=O)cc2)C(=O)N[C@@H](CC(C)C)C(=O)N[C@@H](CCCCNC(C)C)C(=O)N2CCC[C@H]2C(=O)N[C@H](C)C(N)=O)cc1 (single isomer, unassigned)

IC50 [10]: 1700 nM
SMILES: CC(=O)Nc1ccc(C[C@H](NC(=O)[C@H](CO)NC(=O)[C@@H](Cc2cccnc2)NC(=O)[C@H](NC(=O)c2cnccn2)NC(=O)[C@@H](Cc2ccc3ccccc3c2)NC(C)=O)C(=O)N[C@H](Cc2ccc(NC(C)=O)cc2)C(=O)N[C@@H](CC(C)C)C(=O)N[C@@H](CCCCNC(C)C)C(=O)N2CCC[C@H]2C(=O)N[C@H](C)C(N)=O)cc1 (single isomer, unassigned)

IC50 [10]: 0.74 nM
SMILES: CC(=O)Nc1ccc(C[C@H](NC(=O)[C@H](CO)NC(=O)[C@@H](Cc2cccnc2)NC(=O)[C@@H](Cc2ccc(Cl)cc2)NC(=O)[C@@H](Cc2ccc3ccccc3c2)NC(C)=O)C(=O)N[C@H](Cc2ccc(NC(C)=O)cc2)C(=O)N[C@@H](CC(C)C)C(=O)NC(NC(=O)CNC(=N)N)C(=O)N2CCC[C@H]2C(=O)N[C@H](C)C(N)=O)cc1 (stereo partly specified)

SMILES: CC(=O)Nc1ccc(C[C@H](NC(=O)[C@H](CO)NC(=O)[C@@H](Cc2cccnc2)NC(=O)[C@@H](Cc2ccc(Cl)cc2)NC(=O)[C@@H](Cc2ccc3ccccc3c2)NC(C)=O)C(=O)N[C@@H](C(=O)N[C@@H](CC(C)C)C(=O)N[C@@H](CCCCNC(C)C)C(=O)N2CCC[C@@H]2C(=O)N[C@H](C)C(N)=O)N(C)C(=O)c2ccc(NC(C)=O)cc2)cc1 (mixture of isomers)
ov. rat/total (Rattus norvegicus [1]): Partially active

IC50 [10]: 0.48 nM
SMILES: CC(=O)Nc1ccc(C[C@H](NC(=O)[C@H](CO)NC(=O)[C@@H](Cc2cccnc2)NC(=O)[C@@H](Cc2ccc(Cl)cc2)NC(=O)[C@@H](Cc2ccc3ccccc3c2)NC(C)=O)C(=O)N[C@H](Cc2ccc(NC(C)=O)cc2)C(=O)N[C@@H](CC(C)C)C(=O)N[C@@H](CCCCNC(C)C)C(=O)N2CCC[C@H]2C(=O)N[C@H](N)C(N)=O)cc1

IC50 [10]: 0.9 nM
SMILES: CN[C@@H](NC(=O)[C@@H]1CCCN1C(=O)[C@H](CCCCNC(C)C)NC(=O)[C@H](CC(C)C)NC(=O)[C@@H](Cc1ccc(NC(C)=O)cc1)NC(=O)[C@H](Cc1ccc(NC(C)=O)cc1)NC(=O)[C@H](CO)NC(=O)[C@@H](Cc1cccnc1)NC(=O)[C@@H](Cc1ccc(Cl)cc1)NC(=O)[C@@H](Cc1ccc2ccccc2c1)NC(C)=O)C(N)=O

IC50 [10]: 0.38 nM
SMILES: CC(=O)Nc1ccc(C[C@H](NC(=O)[C@H](CO)NC(=O)[C@@H](Cc2cccnc2)NC(=O)[C@@H](Cc2ccc(Cl)cc2)NC(=O)[C@@H](Cc2ccc3ccccc3c2)NC(C)=O)C(=O)N[C@H](Cc2ccc(NC(C)=O)cc2)C(=O)N[C@@H](CC(C)C)C(=O)N[C@@H](CCCCNC(C)C)C(=O)N2CCC[C@H]2C(=O)N[C@@H](C)C(N)=O)cc1

SMILES: CC(=O)Nc1ccc(C[C@H](NC(=O)[C@H](CO)NC(=O)[C@@H](Cc2cccnc2)NC(=O)[C@H](NC(=O)c2c[nH]nc2N)NC(=O)[C@@H](Cc2ccc3ccccc3c2)NC(C)=O)C(=O)N[C@H](Cc2ccc(NC(C)=O)cc2)C(=O)N[C@@H](CC(C)C)C(=O)N[C@@H](CCCCNC(C)C)C(=O)N2CCC[C@@H]2C(=O)N[C@H](C)C(N)=O)cc1
ov. rat/total (Rattus norvegicus [8]): inactive

IC50 [10]: 3 nM
SMILES: CC(=O)Nc1ccc(C[C@H](NC(=O)[C@H](CO)NC(=O)[C@@H](Cc2cccnc2)NC(=O)[C@@H](Cc2ccc(Cl)cc2)NC(=O)[C@@H](NC(C)=O)NC(=O)c2ccc3ccccc3c2)C(=O)N[C@H](Cc2ccc(NC(C)=O)cc2)C(=O)N[C@@H](CC(C)C)C(=O)N[C@@H](CCCCNC(C)C)C(=O)N2CCC[C@H]2C(=O)N[C@H](C)C(N)=O)cc1

SMILES: CC(=O)Nc1ccc(C[C@@H](NC(=O)[C@@H](NC(=O)c2ccc(NC(C)=O)cc2)NC(=O)[C@H](CO)NC(=O)[C@@H](Cc2cccnc2)NC(=O)[C@@H](Cc2ccc(Cl)cc2)NC(=O)[C@@H](Cc2ccc3ccccc3c2)NC(C)=O)C(=O)N[C@@H](CC(C)C)C(=O)N[C@@H](CCCCNC(C)C)C(=O)N2CCC[C@@H]2C(=O)N[C@H](C)C(N)=O)cc1
ov. rat/total (Rattus norvegicus [9]): Partially active

IC50 [10]: 0.62 nM
SMILES: CC(=O)Nc1ccc(C[C@H](NC(=O)[C@H](CO)NC(=O)[C@@H](Cc2cccnc2)NC(=O)[C@@H](Cc2ccc(Cl)cc2)NC(=O)[C@@H](Cc2ccc3ccccc3c2)NC(C)=O)C(=O)N[C@H](Cc2ccc(NC(C)=O)cc2)C(=O)N[C@@H](CC(C)C)C(=O)N[C@@H](CCCCNC(C)C)C(=O)N2CCC[C@H]2C(=O)N[C@@H](NC=O)C(N)=O)cc1 (single isomer, unassigned)

IC50 [10]: 0.64 nM
SMILES: CC(=O)Nc1ccc(C[C@H](NC(=O)[C@H](CO)NC(=O)[C@@H](Cc2cccnc2)NC(=O)[C@@H](Cc2ccc(Cl)cc2)NC(=O)[C@H](Cc2ccc3ccccc3c2)NC(C)=O)C(=O)N[C@H](Cc2ccc(NC(C)=O)cc2)C(=O)N[C@@H](CC(C)C)C(=O)N[C@@H](CCCCNC(C)C)C(=O)N2CCC[C@H]2C(=O)N[C@H](C)C(N)=O)cc1
